The record followed here is ChEMBL document CHEMBL5614410, “Design, Synthesis, and Evaluation of p53Y220C Acetylation Targeting Chimeras (AceTACs)” (J Med Chem, 2024).

Data set [1] in a line: Cytotoxicity against human PNT2 cells assessed as inhibition of cell growth at 10 uM incubated for 72 hrs by WST-8 assay. The format is toxicity, cell-based. The method in brief:
(§1)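 U2OS (WT p53) or normal prostate PNT2 cells were treated for 72 h at the indicated concentrations. Viability is mean ± SD of technical triplicates from two biological experiments.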
A general note: Tetrazolium dyes change colour on reduction, which living cells bring about.

The test system of data set [2] is CREB-binding protein/Histone acetyltransferase p300/Cellular tumor antigen p53 (Homo sapiens), P04637+Q09472+Q92793 [Y220C]. Kind of data set: (§2) AceTAC activity at FLAG-tagged p53Y220C mutant (unknown origin) expressed in human NCI-H1299 cells expressing p300/CBP assessed as increase in p53 acetylation at lysine 382 residue incubated for 24 hrs by western blot analysis. Format: cell-based. In outline: (§3)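 NCI-H1299 (p53Y220C) cells were treated at 0.1–10 μM (0.1, 0.3, 1, 3 or 10 μM) for 24 h. Lysates were Western blotted for p53 and p53K382ac, with vinculin as loading control. p53K382ac was normalised to total p53Y220C and quantified from two or three independent experiments.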
On the technique in general: A western blot detects proteins with antibodies after separation by electrophoresis.

Data set [3] concerns the target CREB-binding protein/Histone acetyltransferase p300/Cellular tumor antigen p53 (Homo sapiens, UniProt P04637+Q09472+Q92793, Y220C). The description is as §2. The format is cell-based. In outline:
as §3

Data set [4] deals with CREB-binding protein/Histone acetyltransferase p300/Cellular tumor antigen p53 (Homo sapiens), P04637+Q09472+Q92793 [Y220C]. Kind of data set: AceTAC activity at FLAG-tagged p53Y220C mutant (unknown origin) expressed in human NCI-H1299 cells expressing p300/CBP assessed as increase in p53 acetylation at lysine 382 residue at 10 uM pretreated for 2 hrs with p300/CBP bromodomain binder, 4-(2-(5-(3,5-dimethylisoxazol-4-yl)-2-(3-fluoro-4-methoxyphenethyl)-1H-benzo[d]imidazol-1-yl)ethyl)morpholine followed by incubation with compound for 18 hrs by western blot analysis. The format is cell-based.

The test system of the next data set is NUGC-3. Briefly: Antiproliferative activity against human NUGC-3 cells harboring p53Y220C mutant assessed as inhibition of cell growth incubated for 72 hrs by WST-8 assay. Format: functional. The method in brief:
(§4)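 BxPC3 or NUGC-3 cells were treated with DMSO or compound over a concentration range for 72 h before the viability read-out. Values are mean ± SD of technical triplicates from three biological experiments.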

Another data set deals with PNT2. Briefly: Cytotoxicity against human PNT2 cells assessed as inhibition of cell growth incubated for 72 hrs by WST-8 assay. The format is toxicity, cell-based. As to conditions: pnt2, 72 h. In outline:
as §1

The test system of another data set is BXPC-3. Kind of data set: Antiproliferative activity against human BXPC-3 cells harboring p53Y220C mutant assessed as inhibition of cell growth incubated for 72 hrs by WST-8 assay. Format: functional. The method in brief: as §4
Data set [5] relates to CREB-binding protein/Histone acetyltransferase p300/Cellular tumor antigen p53 (Homo sapiens), P04637+Q09472+Q92793 [Y220C]. Briefly: AceTAC activity at FLAG-tagged p53Y220C mutant (unknown origin) expressed in human NCI-H1299 cells expressing p300/CBP assessed as downregulation of SLC7A11 mRNA expression at 3 uM incubated for 24 hrs by RT-PCR analysis. Format: cell-based. The method in brief: (§5)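 NCI-H1299 p53Y220C cells were treated with DMSO or compound at 3 μM for 24 h. mRNA of p53-target genes was measured by RT-qPCR, normalised to GAPDH and expressed relative to DMSO control. Values are mean ± SD of three independent experiments.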

The test system is the same in data set [6]. Briefly: Induction of interaction between FLAG-tagged p53Y220C mutant (unknown origin) and p300/CBP expressed in human NCI-H1299 cells at 10 uM pretreated for 2 hrs with p300/CBP bromodomain binder, 4-(2-(5-(3,5-dimethylisoxazol-4-yl)-2-(3-fluoro-4-methoxyphenethyl)-1H-benzo[d]imidazol-1-yl)ethyl)morpholine followed by incubation with compound for 18 hrs by co-immunoprecipitation analysis. Format: cell-based. In outline:
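NCI-H1299 (p53Y220C) cells were pretreated for 2 h with a 10 μM p53Y220C binder or a 10 μM p300 binder, then given compound at 3 μM for 18 h. p53-FLAG pull-down was followed by Western blot analysis.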

The test system is the same in data set [7]. Briefly: AceTAC activity at FLAG-tagged p53Y220C mutant (unknown origin) expressed in human NCI-H1299 cells expressing p300/CBP assessed as increase in p53 acetylation at lysine 382 residue at 3 uM incubated for 24 hrs by western blot analysis. Format: cell-based. In outline:
as §3

A short description of data set [8]: Toxicity in Swiss albino mouse assessed as tolerability at 50 mg/kg, ip measured for 8 hrs. Format: organism-based. To be noted: in vivo.
Data set [9] deals with NCI-H1299. Briefly: Inhibition of colony formation in human NCI-H1299 cells expressing p53Y220C mutant at 1 uM incubated for 14 days by crystal violet staining based analysis. Format: functional, cell-based. To be noted: time 14.0 day. In outline:
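Clonogenic assay in NCI-H1299 (p53Y220C) cells exposed to DMSO or 1, 3 or 10 μM for 14 days. Colonies were fixed and stained with crystal violet. Images are representative of two independent experiments.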

In data set [10] the test system is NCI-H1299. Briefly: Antiproliferative activity against human NCI-H1299 cells expressing p53Y220C mutant and transfected with p300 siRNA assessed as reduction in cell viability at 0.47 to 15 uM incubated for 3 days by WST-8 assay. The format is functional, cell-based. To be noted: dose 0.47-15 µM, time 3.0 day. In outline:
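NCI-H1299 p53Y220C cells were first transfected with p300 siRNA for 72 h, then exposed to compound across the concentration series for 72 h. Viability is mean ± SD from three independent experiments.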

Data set [11] has as its system CREB-binding protein/Histone acetyltransferase p300/Cellular tumor antigen p53 (Homo sapiens), P04637+Q09472+Q92793 [Y220C]. Briefly: AceTAC activity at FLAG-tagged p53Y220C mutant (unknown origin) expressed in human NCI-H1299 cells expressing p300/CBP and transfected with control siRNA assessed as increase in p53 acetylation at lysine 382 residue at 1 to 10 uM incubated for 24 hrs by western blot analysis. Format: cell-based. To be noted: dose 1-10 µM. The method in brief: (§6)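 NCI-H1299 cells stably expressing p53Y220C were given control or p300 siRNA, then treated at 0, 1 or 10 μM for 24 h. Lysates were Western blotted for p53 and p53K382ac. The acetylation level was normalised to vinculin and quantified from two independent experiments.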

Data set [12] has the same test system. Briefly: AceTAC activity at FLAG-tagged p53Y220C mutant (unknown origin) expressed in human NCI-H1299 cells expressing p300/CBP assessed as upregulation of p21 mRNA expression at 3 uM incubated for 24 hrs by RT-qPCR analysis. Format: cell-based. The method in brief:
as §5
On the technique in general: Quantitative PCR measures a nucleic acid by following its amplification.

A further data set relates to U2OS. Kind of data set: Cytotoxicity against human U2OS cells harboring wild type p53 assessed as inhibition of cell growth incubated for 72 hrs by WST-8 assay. The format is toxicity, cell-based. In outline:
as §1

Data set [13] deals with CREB-binding protein/Histone acetyltransferase p300/Cellular tumor antigen p53 (Homo sapiens), P04637+Q09472+Q92793 [Y220C]. Briefly: Induction of interaction between FLAG-tagged p53Y220C mutant (unknown origin) and p300/CBP expressed in human NCI-H1299 cells assessed as ternary complex formation at 10 uM incubated for 24 hrs by co-immunoprecipitation analysis. The format is cell-based. In outline:
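NCI-H1299 p53-null and p53Y220C cells were treated with DMSO or compound at 10 μM for 24 h. p53-FLAG pull-down was followed by Western blotting for associated p300. Representative of two independent experiments.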

Data set [14] has the same test system. Kind of data set: AceTAC activity at FLAG-tagged p53Y220C mutant (unknown origin) expressed in human NCI-H1299 cells expressing p300/CBP and transfected with p300 siRNA assessed as increase in p53 acetylation at lysine 382 residue at 1 to 10 uM incubated for 24 hrs by western blot analysis. The format is cell-based. As to conditions: dose 1-10 µM. In outline:
as §6

Usually inhibition stands for the drop in the measured response relative to a control, in per cent. As a reminder, the EC50 is the concentration giving half of the maximal effect. In general, GI50 refers to the concentration that inhibits growth by half.

Molecules are shown by their SMILES. Calls of active or inactive are those of the source. The rule behind the calls is not given here.

`CCn1c2ccc(CNCCOCCOCCOCCC(=O)NCCOc3ccc(CCc4nc5cc(-c6c(C)noc6C)ccc5n4CCN4CCOCC4)cc3F)cc2c2ccc(-c3cc(C)cs3)cc21`: the inhibition at 72 h, 10 µM in data set [1] is about 30%. Also, the Activity entry was “Dose-Dependent Effect” in data set [2] and “Non-Toxic” in data set [8]. For the same molecule, the EC50 in data set [3] was 1.52 µM. The outcome (in [4]; in data set [6]; in the data set with NCI-H1299 [10]; in [14]) was inactive. Further, the GI50 with NUGC-3 was 1.83 µM; in the data set with PNT2, over 10 µM; in the data set with BXPC-3, 2.16 µM; in the data set on U2OS, over 10 µM. Moreover, the outcome in [5], in data set [7], in [11], in [12] and in [13] was Active. For the same molecule, in the data set with NCI-H1299 [9], the inhibition entry is “Active”.
